SMILES strings stand for the structures. Active and inactive are the calls of the source.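 The calls were made as follows: active = compounds blocking at least half of the virus-caused cell damage; inactive = the rest.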 Some results are limits rather than exact numbers.

Usually IC50 stands for the point on the concentration scale where inhibition reaches its midpoint.

In the test the test system is HEp-2 RSV Long CPE, luminescence viability. The test is described as follows: RSV cytopathic effect inhibition in HEp-2 cells, dose response, cell-based, RSV Long, luminescence viability, purified and synthesized compounds (AID 488972). An outline of the steps: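 Assay system: RSV Long-infected HEp-2 cells. Times: six-day compound and virus exposure at 37 °C. Detection: luminescence-based measurement of viral cytopathic effect. Repeats: triplicate wells per dose.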
In the case of `CC(C)(C)c1csc(NC(=O)c2cccnc2)n1`, the IC50 was > 50 µM (inactive).

Regarding `Cc1ccc(NC(=O)C2CCCN2S(C)(=O)=O)c(C)c1` (stereo unspecified), the IC50 is > 50 µM (inactive).

For `Cc1ccc(NC(=O)C2CCCN2S(=O)(=O)c2cccc3cc(C)cnc23)c(C)c1` (stereo unspecified), the IC50 is > 50 µM (inactive).

For the molecule `Cc1ccc(NC(=O)C2CCCN2S(=O)(=O)c2cccc3cccnc23)c(C)c1` (stereo unspecified), the IC50 is 13.2 µM.

Regarding `CSc1ncccc1C(=O)Nc1nc(C(C)(C)C)cs1`, the IC50 is 16.2 µM.

Regarding `Cc1ccc(NC(=O)[C@@H]2CCCN2S(=O)(=O)c2cccc3cccnc23)c(C)c1`, the IC50 is 7.81 µM.

In the case of `Cc1ccc(NC(=O)C2CCCN2S(=O)(=O)c2ccc3ncccc3c2)c(C)c1` (stereo unspecified), the IC50 was > 50 µM (inactive).

Take `Cc1csc(NC(=O)c2cccnc2)n1`: the IC50 is > 50 µM (inactive).

For the molecule `Cc1ccc(NC(=O)C2CCCN2S(=O)(=O)c2ccccc2)c(C)c1` (stereo unspecified), the IC50 is > 50 µM (inactive).

In the case of `Cc1ccc(NC(=O)C2CCCN2S(=O)(=O)c2cccc3ccccc23)c(C)c1` (stereo unspecified), the IC50 was > 50 µM (inactive).

Consider `Cc1ccc(NC(=O)CNS(=O)(=O)c2cccc3cccnc23)c(C)c1`, for which the IC50 is > 50 µM (inactive).

In the case of `Cc1ccc(NC(=O)C2CCCN2Cc2ccccc2)c(C)c1` (stereo unspecified), the IC50 was > 50 µM (inactive).

Regarding `Cc1ccc(NC(=O)C2CCCN2C(=O)c2ccccc2)c(C)c1` (stereo unspecified), the IC50 is > 50 µM (inactive).

`Cc1ccc(NC(=O)CN(C)S(=O)(=O)c2cccc3cccnc23)c(C)c1`: the IC50 is > 50 µM (inactive).

For `Cc1ccc(NC(=O)[C@H]2CCCN2S(=O)(=O)c2cccc3cccnc23)c(C)c1`, the IC50 is > 50 µM (inactive).

With `O=C(Nc1ccc(C(F)(F)F)cc1[N+](=O)[O-])O[C@H]1[C@H](Cc2ccccc2)NS(=O)(=O)[C@H]2C[C@@H]3C=C[C@]12O3`, the IC50 is > 50 µM (inactive).

As for `Cc1ccc(NC(=O)C(C)NS(=O)(=O)c2cccc3cccnc23)c(C)c1` (stereo unspecified), the IC50 was > 50 µM (inactive).

Turning to `CSc1ncccc1C(=O)Nc1nc(C)cs1`, the IC50 was > 50 µM (inactive).

In the case of `Cc1ccc(NC(=O)C2CCCN2C(=O)c2cccc3cccnc23)c(C)c1` (stereo unspecified), the IC50 is > 50 µM (inactive).

With `Cc1ccc(NC(=O)C2CCCN2S(=O)(=O)c2cccc3cnccc23)c(C)c1` (stereo unspecified), the IC50 is > 50 µM (inactive).

Take `Cc1ccc(NC(=O)C2CCCN2Cc2cccc3cccnc23)c(C)c1` (stereo unspecified): the IC50 is > 50 µM (inactive).

Values taken from PubChem BioAssay AID488972 (Southern Research Specialized Biocontainment Screening …, 2010).
